# Measurements published in PubChem BioAssay AID488780 (The Scripps Research Institute Molecular Screening Center, 2010).
# Active and inactive are the calls of the source.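 How the source made its calls: active means IC50 at or below 5 µM; inactive means the rest.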
# Molecular target: Steroidogenic factor 1 (Homo sapiens) (UniProt Q13285)
# Assay: SF-1 inhibitor potency in reporter cells, dose response, selectivity assay for LRH1 inverse agonist project, cell-based, luminescence (AID 488780)
# Settings: HEK293T SF-1 5xSFRE luciferase reporter, 20 h
# Method in brief: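 Assay system: HEK293T with SF-1 and 5xSFRE luciferase reporter | Compound: 9-point series from 10 µM | Timing: 24 h bulk transfection before replating, then 20 h compound exposure | Measured by: Luciferase luminescence | Read-out basis: IC50 from percent inhibition versus DMSO | Benchmarks: DMSO-treated cells as normalization reference | Repeats: Each dose tested in triplicate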
# Sequence of Steroidogenic factor 1 (Homo sapiens) (Q13285 whole entry, looked up): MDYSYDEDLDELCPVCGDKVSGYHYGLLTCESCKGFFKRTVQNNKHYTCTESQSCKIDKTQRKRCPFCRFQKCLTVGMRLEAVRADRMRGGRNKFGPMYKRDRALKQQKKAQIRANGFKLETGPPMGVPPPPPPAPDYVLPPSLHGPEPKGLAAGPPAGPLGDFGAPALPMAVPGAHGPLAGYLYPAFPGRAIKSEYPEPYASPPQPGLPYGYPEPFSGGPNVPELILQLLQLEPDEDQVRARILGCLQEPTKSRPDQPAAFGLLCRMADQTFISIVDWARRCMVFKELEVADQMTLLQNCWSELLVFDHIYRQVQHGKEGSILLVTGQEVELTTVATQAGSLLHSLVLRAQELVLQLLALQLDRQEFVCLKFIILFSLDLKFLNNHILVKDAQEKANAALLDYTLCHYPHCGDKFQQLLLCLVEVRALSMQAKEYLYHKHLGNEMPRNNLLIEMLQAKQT
row,IC50,Structure (SMILES)
1,> 10 µM (inactive),O=c1cc(N2CCN(c3cccc(Cl)c3)CC2)[nH]c(=O)n1C1CCCCC1
2,inactive,O=c1cc(N2CCN(C3CCCCC3)CC2)[nH]c(=O)n1C1CCCCC1

# Same assay, conditions: HEK293T SF-1 5xSFRE luciferase reporter, 20 h; at 10 µM (top of the series)
row,Structure (SMILES),"fold change, <1 = inhibition"
1,CCn1c(=O)cc(N2CCN(c3cccc(Cl)c3)CC2)[nH]c1=O,inactive
2,CC(C)Cn1c(=O)cc(N2CCN(c3cccc(C(F)(F)F)c3)CC2)[nH]c1=O,inactive
3,C=CCn1c(=O)cc(N2CCN(c3cccc(C(F)(F)F)c3)CC2)[nH]c1=O,inactive
4,CCn1c(=O)cc(N2CCN(c3cccc(C(F)(F)F)c3)CC2)[nH]c1=O,inactive
5,Cn1c(=O)cc(N2CCN(c3cccc(Cl)c3)CC2)[nH]c1=O,inactive
6,O=c1cc(N2CCN(Cc3ccc(Cl)cc3)CC2)[nH]c(=O)n1C1CCCCC1,inactive
7,Cc1cc(C)cc(N2CCN(c3cc(=O)n(C4CCCCC4)c(=O)[nH]3)CC2)c1,inactive
8,O=c1cc(N2CCN(c3cccc(C(F)(F)F)c3)CC2)[nH]c(=O)n1C1CCCCC1,inactive

# Other lines, results leading:
row,"fold change, <1 = inhibition",Structure (SMILES)
1,inactive,O=c1cc(N2CCN(c3nc(-c4ccccc4)ns3)CC2)[nH]c(=O)n1C1CCCCC1
2,inactive,O=c1cc(N2CCN(c3ccnc4cc(Cl)ccc34)CC2)[nH]c(=O)n1C1CCCCC1
3,inactive,O=c1cc(N2CCN(c3ccccc3)CC2)[nH]c(=O)n1C1CCCCC1
4,inactive,O=c1cc(N2CCN(c3cccc(Cl)c3Cl)CC2)[nH]c(=O)n1C1CCCCC1
5,inactive,O=c1cc(N2CCN(c3cccc(Cl)n3)CC2)[nH]c(=O)n1C1CCCCC1
6,inactive,O=c1cc(N2CCN(c3ccccn3)CC2)[nH]c(=O)n1C1CCCCC1
